Bioassay records: PubChem, The Scripps Research Institute Molecular Screening Center
PLC-gamma1 inh = PLC-gamma1 (human) inhibition, primary screen | P19174 | purified PLC-gamma1, fluorogenic substrate, fluorescence | inhibition, % at 12.2 µM | 370,000 tested, 0.84% active | AID 720700; in the data active = inhibition above about 9.5%
procasp3 activ = activates human procaspase-3; P42574; recombinant procaspase-3 D3A, Ac-DEVD-pNA absorbance 405 nm; activation, % at 8.5 µM; 330,000 tested, 0.11% active; AID 463141;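 active = activation above the mean of all tested compounds plus 3 SD, cut at about 21% in these data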;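 also: 0% = DMSO alone and 100% = DMSO wells spiked with extra 5 µM PC-3 D3A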
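Assay system – Procaspase-3 D3A mutant, all three cleavage aspartates alanine · Controls – DMSO-only low control, 5 µM PC-3 D3A high control · Schedule – 1 h compound preincubation, 2 h substrate hydrolysis at 25 °C · Signal – 405 nm absorbance of p-nitroaniline, reads at 0 and 120 min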
PLCb3 inh = blocks human PLC-beta3 enzyme activity | inhibition, % at 12.2 µM | 370,000 tested, 0.18% active | Q01970 | Purified PLC-beta3, fluorogenic substrate, fluorescence | AID 720704; in the data active = inhibition above about 11%;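 also: 0% = median of compound wells on plate and 100% = full blocker control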
procasp7 counter = activates human procaspase-7, counter-screen for procaspase-3 activators. P55210. recombinant procaspase-7, Ac-DEVD-pNA absorbance 405 nm; D23A/D198A/D206A triple mutant, cannot self-cleave; scale: DMSO 0, 5 µM enzyme 100. activation, % at 8.5 µM. 330,000 tested, 0.093% active;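 active = percent activation above the screen-wide mean plus 3 SD, cut at about 25% in these data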
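Detection: p-Nitroaniline absorbance at 405 nm, read at 0 and 120 min; system: Uncleavable procaspase-7 mutant enzyme; evaluation: % activation from two-timepoint absorbance difference, scaled to controls; times: 1 h enzyme–compound preincubation and 2 h substrate reaction, both 25 °C; buffer or medium: Zinc-free HEPES pH 7.4 with 300 mM NaCl, 0.01% Triton X-100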
sPLA2-III inh = Inhibits HGIII-sPLA2 liposome hydrolysis, primary screen. QFRET BODIPY PC-A2 liposome hydrolysis, fluorescence. inhibition, % at 12.2 µM. 370,000 tested, 0.56% active;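 active = inhibition above mean plus 3 SD of compounds lying within the high and low control bounds, cut at about 19% in these data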;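 also: 0% = median of test compound wells and 100% = no enzyme DMSO wells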
sPLA2 confirm = human GIII-sPLA2 inhibition, confirmation. shares compounds with sPLA2-III inh. recombinant hGIII-sPLA2, BODIPY PC-A2 QFRET fluorescence. inhibition, % at 12.2 µM. 2,000 tested, 34% active. AID 743280;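 active = mean inhibition across triplicates above the hit cutoff set in the earlier primary screen, cut at about 19% in these data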;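 also: 0% = enzyme with DMSO and 100% = DMSO wells lacking enzyme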
535nm interf = counter-screen for HGIII-sPLA2 inhibitors: 535nm fluorescence interference. inhibition, % at 12.2 µM. BODIPY FL product fluorescence interference, QFRET. 2,000 tested, 8.5% active. AID 743282. shares compounds with sPLA2-III inh;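 active = average inhibition above the solvent-only control mean plus 3 SD, cut at about 6% in these data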;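 also: 0% = DMSO with substrate plus product and 100% = DMSO with substrate alone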
BODIPY interf DR = 535nm optical interference dose response, HGIII-sPLA2 counter-screen; shares compounds with sPLA2-III inh; BODIPY FL product fluorescence interference, cell-free; IC50, µM; 240 tested, under 10 active; AID 743455;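 active = IC50 at or below 10 µM; inactive = IC50 above 10 µM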
* marks the source's active call; other numbers are inactive results; i = inactive; · = not tested or not shown. Compounds with a hit are over-represented: about 1.6% of the library has one in this group of screens.

SMILES	PLC-gamma1 inh	procasp3 activ	PLCb3 inh	procasp7 counter	sPLA2-III inh	sPLA2 confirm	535nm interf	others
CNC(=S)NNC(=O)CSCc1c(Cl)cccc1Cl	-2	-4	-7	-12	8	·	·
N/C(=N\OC(=O)COc1ccc2ccccc2c1Br)c1ccncc1	·	0	·	-4	·	·	·
Oc1ccccc1/C=N/NC(=S)NC1CC2C=CC1C2 (stereo unspecified)	-63	-3	-106	11	27*	21*	6.2*
CCC1S/C(=N/S(=O)(=O)c2ccc(N)cc2)NC1=O (stereo unspecified)	4	·	2	·	3	·	·
O=C(CN1CCN(S(=O)(=O)/C=C/c2ccccc2)CC1)Nc1ccccc1N1CCOCC1	4	8	-1	-2	-12	·	·
CC(C)(C)c1ccc(-c2csc(N3CCC(C(N)=O)CC3)n2)cc1	4	·	2	·	10	·	·
Cc1ccc(C(C)NC(=S)NC2CCCCC2)cc1C (stereo unspecified)	5	·	-3	·	20*	11	-4
O=C(NNC(=S)Nc1ccc(Cl)cc1)c1ccccc1	-2	-3	-7	-8	19*	39*	3	BODIPY interf DR=>122
O=S(=O)(O)c1nc2ccccc2n1Cc1ccccc1	2	-16	-3	4	20*	1	-3
Fc1ccc(-n2c(-c3ccc4c(c3)OCO4)n[nH]c2=S)cc1Cl	1	-8	-1	-29	23*	34*	5	BODIPY interf DR=>122
N#Cc1ccc(/C=C2\CC3(OC(=O)C4CCCCC4)CCCN2C3)cc1 (stereo unspecified)	-4	·	-6	·	-6	·	·
COC(=O)c1c(C)cc(C)n2c1nc1ccccc12	i	1	i	10	22*	6	-6
CCCc1nnc(NC(=O)CCC(=O)N2CCN(Cc3ccc(C)cc3C)CC2)s1	-1	3	-10	3	-11	·	·
O=C(O)c1ccc(NC(=O)c2ccc3c(c2)C(=O)N(CC2CCCO2)C3=O)cc1 (stereo unspecified)	2	-5	-7	11	8	·	·
CC(C)CC(N)c1csc(Nc2ccc(C(=O)N(C)Cc3ccccc3)cn2)n1 (stereo unspecified)	-16	·	-31	·	21*	0	-28
COc1ccccc1NC(=O)CN1CCN(CC(=O)Nc2ccc(Cl)c(C(F)(F)F)c2)CC1	1	·	5	·	-13	·	·
Clc1ccc(CN2CCN(c3ncc(Cc4ccccc4)cn3)CC2)cc1	1	·	-2	·	-7	·	·
COc1ccc2c(c1)C(=O)C(=O)N2CC1COc2ccccc2O1 (stereo unspecified)	-2	1	1	0	20*	25*	0
c1csc(-c2nnc(NC3CCCCC3)c3ccccc23)c1	-30	4	-33	-1	21*	0	-11
Cc1cccc(C)c1NC(=O)C(c1ccc(-c2ccccc2)cc1)n1c(=O)c(-c2ccco2)nc2ccccc21 (stereo unspecified)	-16	·	-34	·	20*	13	-12
Cc1cc(=O)[nH]c(SCC(=O)N2CCCC2)n1	2	-1	-7	0	20*	0	-7
CC(C)n1cc(C(N)=S)c(=O)n(Cc2ccccc2)c1=O	1	-6	-7	2	21*	12	-4
Cc1ccc(CNC(=O)C2CCCN(c3nc4ccccc4o3)C2)cc1 (stereo unspecified)	1	7	-2	4	19*	4	-6
CCCNC(=O)COC(=O)c1cc2c(=O)n3ccccc3nc2s1	-293	1	-351	5	19*	-4	-4
Nc1ccn([C@@H]2O[C@H](C(=O)NCCCN3CCCC3=O)[C@@H](O)[C@H]2O)c(=O)n1	1	·	2	·	1	·	·
SMILES	PLC-gamma1 inh	procasp3 activ	PLCb3 inh	procasp7 counter	sPLA2-III inh	sPLA2 confirm	535nm interf	others
O=C(N/N=C/c1cccnc1)c1ccccc1[N+](=O)[O-]	-2	7	4	1	19*	5	-2
CCCCOc1ccc(C(C)NC(=O)C2CCCN(S(=O)(=O)CCC)C2)cc1 (stereo unspecified)	7	0	1	2	20*	-4	-19
O=C(NNC(=S)Nc1ccccc1Cl)c1ccccc1	-2	7	-7	-10	4	·	·
O=C1CC(c2ccc(F)c(Br)c2)C2=C(CCCC2=O)N1 (stereo unspecified)	0	7	-1	3	-1	·	·
Cc1ccc(CN2CC(C(=O)NCCCn3nc(C)cc3C)CC2=O)cc1 (stereo unspecified)	-1	·	-4	·	3	·	·
Cc1ccc(C(=O)NC2CCN(CC(=O)NC3CCC(C)CC3)CC2)cc1 (stereo unspecified)	-1	1	-7	6	1	·	·
CS(=O)(=O)N1CCCC(C(=O)NCc2cccs2)C1 (stereo unspecified)	3	3	-1	4	20*	-3	-1
N#CC1(Nc2cccc(Br)c2)C(=O)Nc2ccccc21 (stereo unspecified)	5	6	-1	4	22*	-18	-2
CCCCCNC(=O)C(c1cccc2ccccc12)n1c(=O)c(-c2ccco2)nc2ccccc21 (stereo unspecified)	-25	·	-34	·	22*	7	-14
Nc1ccc(Cl)c(S(=O)(=O)Nc2ccc(Cl)cc2)c1	2	-2	-4	9	-2	·	·
CCC(C)NC(=O)C1CCN(S(=O)(=O)c2ccc3c(c2)CC(C)N3C(C)=O)CC1 (stereo unspecified)	0	-4	5	0	4	·	·
O=S(=O)(c1cccc(C(F)(F)F)c1)N1CCN(C(=S)NC2CC2)CC1	1	-1	-5	4	22*	17	-4
CC/C(=N/NC(=O)c1ccc(Br)cc1)c1ccc(OCCN2CCOCC2)cc1	-9	4	-10	9	21*	11	-7
O=C(Nc1nc2c(Cl)ccc(Cl)c2s1)C1CC1	-1	-5	2	-6	-7	·	·
COc1ccc(C2CC(=O)C(c3cccc(C)c3)=CN2Cc2ccccc2)cc1 (stereo unspecified)	-63	·	-93	·	-3	·	·
CCOC1(c2ccccc2)OC(=O)c2ccccc21 (stereo unspecified)	1	-3	-1	1	22*	0	-5
O=S1(=O)CC2c3ccccc3CN2CN1C1CCCC1 (stereo unspecified)	-6	·	-4	·	7	·	·
CCN(CC)Cc1c(O)c(Cl)cc2c(C)cc(=O)oc12	i	·	i	·	-1	·	·
CN(C(=O)COC(=O)C1CCN(S(=O)(=O)c2ccc(Cl)cc2)CC1)C1CCS(=O)(=O)C1 (stereo unspecified)	3	6	4	9	-2	·	·
CCCC[C@@H](CNC)NC[C@H](NCCCCC1CCCCC1)C(C)C	6	6	1	-4	29*	-5	-28
